Screening data from PubChem.
Shown is part of a subset that was picked to be rich in hits.
T cruzi inh – inhibitors of intracellular T. cruzi growth, primary screen, luminescence, NIH3T3 host cells; inhibition, % (no concentration beside the values); 1.4% of 300,000 active; T. cruzi beta-gal in NIH3T3, 90 h;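 active = mean inhibition across valid replicates above about 55%, limit read from the data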;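 also: signal also drops with host cell toxicity which is not excluded here; 0% = plate median of DMSO wells and 100% = zero luminescence signal; higher percent means less beta-gal luminescence so fewer parasites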
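Assay system: NIH/3T3 fibroblasts plus reporter T. cruzi. Amount: NIH/3T3 cells, 5,000 per well. Buffer or medium: DMEM, 2% fetal bovine serum. Doses: compound pinned at 50 nL/well, DMSO. Schedule: ≥90 h infection period, 3 h prior cell attachment. Signal: luminescent β-galactosidase signal after 60 min lysis. Read-out: parasite load inhibition, %.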
Hsp70 activator – Hsp70 transcriptional activators, primary screen, cell-based, HeLa, Hsp70 promoter luciferase, luminescence, 10 µM | activation, % at 10 µM | HeLa Hsp70 promoter luciferase reporter; scaled: vehicle 0, proteasome-inhibitor control 100% | 0.04% of 200,000 active;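 active = activation above the mean across all tested compounds plus 3 SD, cutoff set per campaign, cut at about 5.5% in these data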;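 also: 100% = MG132 at 30 µM as the positive control and 0% = DMSO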
HSF1 inh – HSF1 inhibitors in luciferase reporter cells, primary screen, cell-based, NIH3T3, luminescence. NIH3T3-HGL HSE-luciferase, MG132-induced, luminescence 8 h; stronger effect = lower value. activity change, negative = inhibition, % at 7.5 µM (by protocol). 0.77% of 300,000 active. AID 2098, 2009;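 active = more than half of replicate wells show activity change below -50%, luminescence cut by over half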;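 also: luciferase reports HSF-1 transcriptional activity via heat shock element; 0% = median of DMSO wells and -100% = zero luminescence signal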
HSF1 activator – HSF-1 activators, primary screen, NIH3T3-HGL cells, MG132 stress, luminescence, single point | activation, % at 9 µM | AID 504408, 2011 | NIH3T3-HGL HSF-1 luciferase reporter, 8 h; 100% = twice DMSO control signal | 1.7% of 300,000 active;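 active = mean replicate activation of at least 50% with a set share of replicates each reaching 50%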;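 also: 0% = median of the neutral control wells and 100% = twice that signal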
Lmaj promast – Leishmania major promastigote growth inhibition, primary screen | Leishmania major promastigotes, resazurin fluorescence viability | inhibition, % at 10 µM | 9% of 200,000 active | AID 1063, 2008; in the data active = inhibition above about 50%;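 also: promastigotes grown with compound for 44 hours at 28 °C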
* marks the source's active call; other numbers are inactive results; / = no result shown.

SMILES	T cruzi inh	Hsp70 activator	HSF1 inh	HSF1 activator	Lmaj promast
Clc1ccc(-c2c[n+](Cc3ccc(Cl)c(Cl)c3)c3n2CCC3)cc1	/	0	/	/	99*
Cc1nn(Cc2ccc(Cl)cc2)c(C)c1NC(=O)c1cc(-c2ccc3c(c2)OCO3)on1	56*	0	-6	0	20
COc1ccc(C(=O)C2CCCN(C(=O)CCc3scnc3C)C2)c(C)c1 (centres undefined)	23	0	8	13	3
Cn1nc(-c2ccccn2)nc2c(=O)n(C)c(=O)nc1-2	59*	/	-94*	-94	/
OC1(c2ccccc2)CCN(Cc2ccccc2)C2CCCCC21 (centres undefined)	-2	0	-5	-9	97*
Cc1cc(NCCN2CCOCC2)n2nc(C)c(-c3ccc(Cl)cc3)c2n1	10	0	31	65*	94*
O=C1C2C(c3ccccc3)CC=CC2[C@H](c2cccc([N+](=O)[O-])c2)N1Cc1ccccc1 (some centres undefined)	56*	/	4	8	/
COC(=O)c1ccc(CN2CCCC(CNC(=O)Cc3ccc(OC)cc3)C2)cc1 (centres undefined)	40	/	-8	12	/
Cc1ccc(S(=O)(=O)c2c(N)n(CCCN(C)C)c3nc4ccccc4nc23)cc1	21	/	5	15	/
O=C(c1ccco1)N1CCN(C(=O)C(Sc2ccccc2)c2ccccc2)CC1 (centres undefined)	-4	-1	/	/	59*
O=S(=O)(c1ccc(Cl)cc1)N1CCC(N2CCOCC2)CC1	3	0	-6	-7	91*
CC(C)N(CCn1c(SCC(=O)N2CC(=O)Nc3ccccc32)nc2ccccc2c1=O)C(C)C	69*	0	4	-6	9
CN(C)CCN(CC1CCCN(Cc2ccccc2F)C1)C(=O)c1ccc(Cl)cc1 (centres undefined)	28	/	-2	-12	/
CCNC(=S)N(CCc1c(C)[nH]c2ccccc12)Cc1cc(OC)c(OC)c(OC)c1	11	0	4	2	7
O=C(c1ccc(=O)[nH]c1)N1CCN(S(=O)(=O)c2ccccc2)CC1	1	/	1	14	/
O=c1c2ccccc2sn1-c1ccc(S(=O)(=O)N2CCCCC2)cc1	43	0	-7	-1	4
CCOC(=O)C1CCN(C(c2cc3ccc(C)cc3[nH]c2=O)c2nnnn2C2CCCCC2)CC1 (centres undefined)	12	0	6	0	88*
O=C(CSC(=S)N1CCOCC1)Nc1ncc2c(n1)CC(c1ccco1)CC2=O (centres undefined)	-17	/	5	3	/
OC(COC(c1ccc(Cl)cc1)c1ccc(Cl)cc1)CN1CCc2ccccc2C1 (centres undefined)	62*	0	4	5	50
COc1cccc(COCC(O)Cn2cnc3cc(C)c(C)cc32)c1 (centres undefined)	-22	0	0	3	31
COC(=O)c1ccc([C@H]2CC(=O)O2)cc1	26	/	3	6	/
O=C(N/N=C\C=C\c1ccco1)c1cc(-c2ccc3ccccc3c2)n[nH]1	-114	0	29	57*	13
Cc1ccccc1OCc1nc(-c2ccc(NC(=O)c3ccco3)cc2)no1	/	0	/	/	3
O=C(Nc1nnc(CCS(=O)(=O)c2ccc3ccccc3c2)s1)c1ccc([N+](=O)[O-])cc1	-5	0	-4	-5	35
CSc1ccc(S(=O)(=O)N2CCC(C(=O)Nc3ccccc3C(F)(F)F)CC2)cc1	5	/	-7	-4	/
SMILES	T cruzi inh	Hsp70 activator	HSF1 inh	HSF1 activator	Lmaj promast
O=C(Cc1cccs1)Nc1cccc(-c2nc3cc4ccccc4cc3[nH]2)c1	37	0	39	74*	50
Cn1nc([N+](=O)[O-])nc1Oc1ccc2ccccc2c1	47	0	1	2	9
CC(=O)c1ccn(S(=O)(=O)c2ccccc2)c1	-14	0	-1	12	-7
CCN(CC)CCCNC(=O)C1CCN(C(=O)c2cc3sccc3n2Cc2ccc(F)cc2)CC1	44	0	-4	-17	99*
COc1ccc(-n2c(-c3ccccc3)nnc2-c2ccc(Cl)cc2)cc1	40	0	2	-11	0
O=C(Nc1ccc(OCc2ccccc2Cl)cc1)c1cccnc1	0	/	6	10	/
CCOC(=O)c1c(O)c(Cl)c(C)[nH]c1=O	-5	0	-1	9	-6
c1ccc(CN2CCN(c3nc4ccccc4s3)CC2)cc1	-5	/	19	39	/
CCOC(=O)N1CCC(NC(=O)C2CCN(C(=O)c3cc4oc(C)cc4n3Cc3c(F)cccc3Cl)CC2)CC1	14	0	-3	8	75*
COc1cc(OC)cc(N(C(=O)c2ccco2)C(C(=O)NC2CCCC2)c2ccc(N(C)C)cc2)c1 (centres undefined)	18	-1	8	35	17
O=C(OCC(=O)C12CC3CC(CC(C3)C1)C2)c1cccnc1Cl	4	0	13	19	60*
Cc1ccc2nc(NC(=O)CSCC(=O)OCC(=O)c3ccccc3)sc2c1	-3	-1	-67*	-74	-5
N#C/C(=C\c1ccccc1)c1nc2ncccc2[nH]1	-2	0	2	20	66*
O=C1NCCN(C(=O)CCc2nnc(-c3ccsc3)o2)C1c1ccc(F)cc1 (centres undefined)	-8	0	-1	7	-2
O=C(CSc1nc2ccc(Cl)cc2[nH]1)NC1CCCc2ccccc21 (centres undefined)	13	0	5	7	9
O=C(NCCOCc1ccccc1)C(c1ccccc1)c1ccccc1	3	0	-1	-7	21
CC(Cl)C(=O)c1ccc2c(c1)CCN2C(=O)C1CC1 (centres undefined)	-16	0	31	44	96*
COc1cccc(Sc2nc(-c3ccccc3)ncc2S(C)(=O)=O)c1	-3	/	-36	-44	/
Cc1cc(C)c2c(CN3CCN(Cc4ccccc4)CC3)cc(=O)oc2c1	29	/	-3	-24	/
COc1cccc2cc(C(=O)NCCN3CCOCC3)c(=O)oc12	-14	/	0	-16	/
CC(C)CCN1CCN(Cc2nc3c(s2)CCCC3)CC1CCO (centres undefined)	38	3	-2	-17	75*
Clc1cccc(C[n+]2cc(-c3ccccc3)n3c2CCC3)c1	64*	0	-11	-21	99*
C=CCNC(=O)c1onc(CSc2ccc(F)cc2)c1C(=O)NCCOC	-2	0	9	14	2
CCOC(=O)Cn1c(S(=O)(=O)Cc2cccc(F)c2)nc(-c2ccccc2)c1-c1ccccc1	37	0	1	16	90*
CCOC(=O)/C=C/C(=O)Nc1ccccc1-c1ccccc1NC(=O)/C=C/C(=O)OCC	5	0	-56*	-56	41
c1ccc(-c2nnc3sc(CN4CCC5(CC4)OCCO5)cn23)cc1	-15	0	2	-3	-8
Cc1ccc2nc(/C(C#N)=C\c3ccc(Oc4ccc([N+](=O)[O-])cn4)cc3)[nH]c2c1	/	0	/	/	99*
CC(C)(C)c1cc(C(=O)N/N=C/c2ccccc2O)n(-c2ccccc2)n1	31	0	3	20	99*
O=C(CCSc1nc(-c2ccco2)cc(C(F)(F)F)n1)N1CCN(c2ccccn2)CC1	13	0	10	12	-2
COc1ccc(NC(=O)CC2SC3=NCCN3C2=O)cc1 (centres undefined)	-7	0	3	-2	-2
